Laboratory results reported in ChEMBL document CHEMBL4715736, “Identification of anticancer agents based on the thieno[2,3-b]pyridine and 1H-pyrazole molecular scaffolds” (2016).

Key:
Type in all cases: functional
MOLT-4 [1] = assay: Growth inhibition of human MOLT-4 cells assessed as cell growth at 0.01 uM incubated for 48 hrs by sulforhodamine B assay relative to control; settings: read-out: Activity
NCI-H322M = assay: Growth inhibition of human NCI-H322M cells assessed as cell growth at 0.01 uM incubated for 48 hrs by sulforhodamine B assay relative to control; settings: read-out: Activity
HCT-116 = assay: Growth inhibition of human HCT-116 cells assessed as cell growth at 0.01 uM incubated for 48 hrs by sulforhodamine B assay relative to control; settings: read-out: Activity
HT-29 [2] = assay: Growth inhibition of human HT-29 cells assessed as cell growth at 0.01 uM incubated for 48 hrs by sulforhodamine B assay relative to control; settings: read-out: Activity
SF-295 = assay: Growth inhibition of human SF-295 cells assessed as cell growth at 0.01 uM incubated for 48 hrs by sulforhodamine B assay relative to control; settings: read-out: Activity
SK-MEL-2 = assay: Growth inhibition of human SK-MEL-2 cells assessed as cell growth at 0.01 uM incubated for 48 hrs by sulforhodamine B assay relative to control; settings: read-out: Activity
UACC-62 = assay: Growth inhibition of human UACC-62 cells assessed as cell growth at 0.01 uM incubated for 48 hrs by sulforhodamine B assay relative to control; settings: read-out: Activity
CAKI-1 [3] = assay: Growth inhibition of human CAKI-1 cells assessed as cell growth at 0.01 uM incubated for 48 hrs by sulforhodamine B assay relative to control; settings: read-out: Activity
In short: (§1)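 NCI Developmental Therapeutics Program NCI60 panel. Compounds that were active in the 10 µM one-dose screen went on to dose–response testing. Growth at each concentration is expressed relative to untreated control (100%). GI50 (concentration giving 50% of maximal inhibition of proliferation) and TGI (concentration giving total growth inhibition) were derived from the curves.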

RXF 393 = assay: Growth inhibition of human RXF 393 cells assessed as cell growth at 0.01 uM incubated for 48 hrs by sulforhodamine B assay relative to control; settings: read-out: Activity
DU-145 = assay: Growth inhibition of human DU-145 cells assessed as cell growth at 0.01 uM incubated for 48 hrs by sulforhodamine B assay relative to control; settings: read-out: Activity; in short: as §1
SR = assay: Growth inhibition of human SR cells assessed as cell growth at 0.1 uM incubated for 48 hrs by sulforhodamine B assay relative to control; settings: read-out: Activity
NCI-H460 [4] = assay: Growth inhibition of human NCI-H460 cells assessed as cell growth at 0.1 uM incubated for 48 hrs by sulforhodamine B assay relative to control; settings: read-out: Activity
HT-29 [5] = assay: Growth inhibition of human HT-29 cells assessed as cell growth at 0.1 uM incubated for 48 hrs by sulforhodamine B assay relative to control; settings: read-out: Activity
SNB-19 [6] = assay: Growth inhibition of human SNB-19 cells assessed as cell growth at 0.1 uM incubated for 48 hrs by sulforhodamine B assay relative to control; settings: read-out: Activity
SNB-75 = assay: Growth inhibition of human SNB-75 cells assessed as cell growth at 0.1 uM incubated for 48 hrs by sulforhodamine B assay relative to control; settings: read-out: Activity
M14 = assay: Growth inhibition of human M14 cells assessed as cell growth at 0.1 uM incubated for 48 hrs by sulforhodamine B assay relative to control; settings: read-out: Activity
SK-MEL-28 = assay: Growth inhibition of human SK-MEL-28 cells assessed as cell growth at 0.1 uM incubated for 48 hrs by sulforhodamine B assay relative to control; settings: read-out: Activity
IGROV-1 [7] = assay: Growth inhibition of human IGROV-1 cells assessed as cell growth at 0.1 uM incubated for 48 hrs by sulforhodamine B assay relative to control; settings: read-out: Activity
OVCAR-5 = assay: Growth inhibition of human OVCAR-5 cells assessed as cell growth at 0.1 uM incubated for 48 hrs by sulforhodamine B assay relative to control; settings: read-out: Activity
BT-549 [8] = assay: Growth inhibition of human BT-549 cells assessed as cell growth at 0.1 uM incubated for 48 hrs by sulforhodamine B assay relative to control; settings: read-out: Activity
K562 = assay: Growth inhibition of human K562 cells assessed as cell growth at 1 uM incubated for 48 hrs by sulforhodamine B assay relative to control; settings: read-out: Activity
MOLT-4 [9] = assay: Growth inhibition of human MOLT-4 cells assessed as cell growth at 1 uM incubated for 48 hrs by sulforhodamine B assay relative to control; settings: read-out: Activity
SNB-19 [10] = assay: Growth inhibition of human SNB-19 cells assessed as cell growth at 1 uM incubated for 48 hrs by sulforhodamine B assay relative to control; settings: read-out: Activity
UACC-257 = assay: Growth inhibition of human UACC-257 cells assessed as cell growth at 1 uM incubated for 48 hrs by sulforhodamine B assay relative to control; settings: read-out: Activity
IGROV-1 [11] = assay: Growth inhibition of human IGROV-1 cells assessed as cell growth at 1 uM incubated for 48 hrs by sulforhodamine B assay relative to control; settings: read-out: Activity
MCF7 = assay: Growth inhibition of human MCF7 cells assessed as cell growth at 1 uM incubated for 48 hrs by sulforhodamine B assay relative to control; settings: read-out: Activity
BT-549 [12] = assay: Growth inhibition of human BT-549 cells assessed as cell growth at 1 uM incubated for 48 hrs by sulforhodamine B assay relative to control; settings: read-out: Activity
RPMI-8226 [13] = assay: Growth inhibition of human RPMI-8226 cells assessed as cell growth at 100 uM incubated for 48 hrs by sulforhodamine B assay relative to control; settings: read-out: Activity
NCI-H460 [14] = assay: Growth inhibition of human NCI-H460 cells assessed as cell growth at 100 uM incubated for 48 hrs by sulforhodamine B assay relative to control; settings: read-out: Activity
HCT-15 = assay: Growth inhibition of human HCT-15 cells assessed as cell growth at 100 uM incubated for 48 hrs by sulforhodamine B assay relative to control; settings: read-out: Activity
MDA-MB-435 = assay: Growth inhibition of human MDA-MB-435 cells assessed as cell growth at 100 uM incubated for 48 hrs by sulforhodamine B assay relative to control; settings: read-out: Activity
CAKI-1 [15] = assay: Growth inhibition of human CAKI-1 cells assessed as cell growth at 100 uM incubated for 48 hrs by sulforhodamine B assay relative to control; settings: read-out: Activity; in short: as §1
Hs-578T = assay: Growth inhibition of human Hs-578T cells assessed as cell growth at 100 uM incubated for 48 hrs by sulforhodamine B assay relative to control; settings: read-out: Activity
RPMI-8226 [16] = assay: Growth inhibition of human RPMI-8226 cells incubated for 48 hrs by sulforhodamine B assay
In short: (§2)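 NCI DTP 60-line human tumour panel. Dose-response curves were run only for ligands active in the initial 10 µM screen. GI50 (concentration giving 50% of maximal inhibition of proliferation) and TGI (concentration giving total growth inhibition) were derived from these curves.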

SF-539 = assay: Growth inhibition of human SF-539 cells incubated for 48 hrs by sulforhodamine B assay; settings: for CC50: read-out: LC50 (the source's name); in short: as §2
OVCAR-8 = assay: Growth inhibition of human OVCAR-8 cells incubated for 48 hrs by sulforhodamine B assay; settings: for CC50: read-out: LC50 (the source's name); in short: as §2
SN12C = assay: Growth inhibition of human SN12C cells incubated for 48 hrs by sulforhodamine B assay; settings: for CC50: read-out: LC50 (the source's name); in short: as §2

Cc1cc(C)c(NC(=O)c2sc3nc4c(cc3c2N)CN(Cc2ccccc2)CC4)c(C)c1
growth at 0.01 µM (MOLT-4 [1]): 99%
growth at 0.01 µM (NCI-H322M): 96%
growth at 0.01 µM (HCT-116): 93%
growth at 0.01 µM (HT-29 [2]): 105%
growth at 0.01 µM (SF-295): 86%
growth at 0.01 µM (SK-MEL-2): 108%
growth at 0.01 µM (UACC-62): 101%
growth at 0.01 µM (CAKI-1 [3]): 88%
growth at 0.01 µM (RXF 393): 92%
growth at 0.01 µM (DU-145): 104%
growth at 0.1 µM (SR): 103%
growth at 0.1 µM (NCI-H460 [4]): 103%
growth at 0.1 µM (HT-29 [5]): 100%
growth at 0.1 µM (SNB-19 [6]): 96%
growth at 0.1 µM (SNB-75): 94%
growth at 0.1 µM (M14): 94%
growth at 0.1 µM (SK-MEL-28): 97%
growth at 0.1 µM (IGROV-1 [7]): 94%
growth at 0.1 µM (OVCAR-5): 96%
growth at 0.1 µM (BT-549 [8]): 91%
growth at 1 µM (K562): 47%
growth at 1 µM (MOLT-4 [9]): 96%
growth at 1 µM (SNB-19 [10]): 87%
growth at 1 µM (UACC-257): 80%
growth at 1 µM (IGROV-1 [11]): 85%
growth at 1 µM (MCF7): 61%
growth at 1 µM (BT-549 [12]): 81%
growth at 100 µM (RPMI-8226 [13]): -11%
growth at 100 µM (NCI-H460 [14]): -25%
growth at 100 µM (HCT-15): 4%
growth at 100 µM (MDA-MB-435): -58%
growth at 100 µM (CAKI-1 [15]): 4%
growth at 100 µM (Hs-578T): -3%
GI50 (RPMI-8226 [16]): 3.18 µM
LC50 (RPMI-8226 [16]): > 100 µM
TGI (RPMI-8226 [16]): 35.1 µM
GI50 (SF-539): 2.44 µM
TGI (SF-539): 7.79 µM
CC50 (SF-539): > 100 µM
GI50 (OVCAR-8): 4.72 µM
TGI (OVCAR-8): > 100 µM
CC50 (OVCAR-8): > 100 µM
GI50 (SN12C): 5.6 µM
TGI (SN12C): > 100 µM
CC50 (SN12C): > 100 µM

COc1cccc(NC(=O)c2sc3nc4c(cc3c2N)CN(Cc2ccccc2)CC4)c1
growth at 0.01 µM (MOLT-4 [1]): 102%
growth at 0.01 µM (NCI-H322M): 101%
growth at 0.01 µM (HCT-116): 91%
growth at 0.01 µM (HT-29 [2]): 104%
growth at 0.01 µM (SF-295): 87%
growth at 0.01 µM (SK-MEL-2): 106%
growth at 0.01 µM (UACC-62): 94%
growth at 0.01 µM (CAKI-1 [3]): 87%
growth at 0.01 µM (RXF 393): 97%
growth at 0.01 µM (DU-145): 105%
growth at 0.1 µM (SR): 99%
growth at 0.1 µM (NCI-H460 [4]): 101%
growth at 0.1 µM (HT-29 [5]): 103%
growth at 0.1 µM (SNB-19 [6]): 94%
growth at 0.1 µM (SNB-75): 92%
growth at 0.1 µM (M14): 95%
growth at 0.1 µM (SK-MEL-28): 99%
growth at 0.1 µM (IGROV-1 [7]): 102%
growth at 0.1 µM (OVCAR-5): 95%
growth at 0.1 µM (BT-549 [8]): 91%
growth at 1 µM (K562): 31%
growth at 1 µM (MOLT-4 [9]): 78%
growth at 1 µM (SNB-19 [10]): 82%
growth at 1 µM (UACC-257): 78%
growth at 1 µM (IGROV-1 [11]): 90%
growth at 1 µM (MCF7): 40%
growth at 1 µM (BT-549 [12]): 72%
growth at 100 µM (RPMI-8226 [13]): 27%
growth at 100 µM (NCI-H460 [14]): -25%
growth at 100 µM (HCT-15): 6%
growth at 100 µM (MDA-MB-435): -74%
growth at 100 µM (CAKI-1 [15]): 11%
growth at 100 µM (Hs-578T): -9%
GI50 (RPMI-8226 [16]): 38.9 µM
LC50 (RPMI-8226 [16]): > 100 µM
TGI (RPMI-8226 [16]): > 100 µM
GI50 (SF-539): 1.99 µM
TGI (SF-539): 6.56 µM
CC50 (SF-539): 36.4 µM
GI50 (OVCAR-8): 4.45 µM
TGI (OVCAR-8): 85.2 µM
CC50 (OVCAR-8): > 100 µM
GI50 (SN12C): 11.2 µM
TGI (SN12C): > 100 µM
CC50 (SN12C): > 100 µM
